From ChEMBL document CHEMBL1125249, “Structure-affinity relationships of 12-sulfonyl derivatives of 5,8,8a,9,10,11,12,12a,13,13a-decahydro-6H-isoquino[2,1-g][1 ,6] naphthyridines at alpha-adrenoceptors” (J Med Chem, 1991)

Key:
[1] = biological target: T1, Adrenergic receptor alpha-2 (Rattus norvegicus, UniProt P22086+P19328+P22909); assay: Binding affinity to alpha-2 adrenergic receptor determined by measurement of [3H]yohimbine displacement from rat cortical membrane
T1 sequence (P22086 whole entry): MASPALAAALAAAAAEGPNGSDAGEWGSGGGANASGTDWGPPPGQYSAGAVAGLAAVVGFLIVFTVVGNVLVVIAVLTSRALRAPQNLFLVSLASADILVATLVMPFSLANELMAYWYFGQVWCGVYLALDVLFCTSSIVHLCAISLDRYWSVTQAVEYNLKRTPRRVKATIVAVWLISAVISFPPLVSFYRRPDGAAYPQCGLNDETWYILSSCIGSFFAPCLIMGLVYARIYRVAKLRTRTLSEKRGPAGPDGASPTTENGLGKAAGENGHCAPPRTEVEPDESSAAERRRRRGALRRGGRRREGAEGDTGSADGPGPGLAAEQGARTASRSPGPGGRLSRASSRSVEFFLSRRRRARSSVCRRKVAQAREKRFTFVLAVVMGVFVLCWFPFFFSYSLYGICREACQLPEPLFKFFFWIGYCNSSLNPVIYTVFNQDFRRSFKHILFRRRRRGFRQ
T1 sequence (P19328 whole entry): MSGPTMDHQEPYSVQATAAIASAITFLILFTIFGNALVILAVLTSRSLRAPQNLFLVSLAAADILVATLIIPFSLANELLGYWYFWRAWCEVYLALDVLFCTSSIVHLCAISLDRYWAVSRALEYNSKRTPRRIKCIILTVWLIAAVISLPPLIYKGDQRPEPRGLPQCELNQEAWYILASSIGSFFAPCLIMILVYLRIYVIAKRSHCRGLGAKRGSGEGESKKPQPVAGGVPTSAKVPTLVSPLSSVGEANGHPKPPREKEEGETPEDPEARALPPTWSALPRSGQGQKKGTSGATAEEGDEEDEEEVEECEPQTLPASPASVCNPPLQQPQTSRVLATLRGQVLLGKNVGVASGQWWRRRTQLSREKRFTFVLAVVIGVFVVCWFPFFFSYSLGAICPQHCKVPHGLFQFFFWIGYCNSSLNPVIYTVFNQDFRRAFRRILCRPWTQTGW
T1 sequence (P22909 whole entry): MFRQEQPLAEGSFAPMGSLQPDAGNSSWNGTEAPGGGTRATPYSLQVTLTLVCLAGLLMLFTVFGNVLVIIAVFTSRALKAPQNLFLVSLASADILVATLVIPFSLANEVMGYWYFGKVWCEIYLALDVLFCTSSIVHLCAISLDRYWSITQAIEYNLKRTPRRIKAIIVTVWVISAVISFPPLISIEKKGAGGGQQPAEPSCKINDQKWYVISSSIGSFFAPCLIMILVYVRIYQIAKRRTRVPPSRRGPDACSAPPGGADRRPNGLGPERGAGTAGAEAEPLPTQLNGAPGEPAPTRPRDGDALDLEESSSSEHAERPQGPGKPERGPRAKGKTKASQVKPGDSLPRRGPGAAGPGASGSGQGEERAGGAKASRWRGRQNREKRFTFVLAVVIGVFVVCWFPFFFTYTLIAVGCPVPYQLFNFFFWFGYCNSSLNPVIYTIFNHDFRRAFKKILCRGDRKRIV

[2] = biological target: T2, Adrenergic receptor alpha-1 (Rattus norvegicus, UniProt P15823+P23944+P43140); assay: Binding affinity to alpha-1 adrenergic receptor determined by measurement of [3H]prazosin displacement from rat cortical membrane
T2 sequence (P15823 whole entry): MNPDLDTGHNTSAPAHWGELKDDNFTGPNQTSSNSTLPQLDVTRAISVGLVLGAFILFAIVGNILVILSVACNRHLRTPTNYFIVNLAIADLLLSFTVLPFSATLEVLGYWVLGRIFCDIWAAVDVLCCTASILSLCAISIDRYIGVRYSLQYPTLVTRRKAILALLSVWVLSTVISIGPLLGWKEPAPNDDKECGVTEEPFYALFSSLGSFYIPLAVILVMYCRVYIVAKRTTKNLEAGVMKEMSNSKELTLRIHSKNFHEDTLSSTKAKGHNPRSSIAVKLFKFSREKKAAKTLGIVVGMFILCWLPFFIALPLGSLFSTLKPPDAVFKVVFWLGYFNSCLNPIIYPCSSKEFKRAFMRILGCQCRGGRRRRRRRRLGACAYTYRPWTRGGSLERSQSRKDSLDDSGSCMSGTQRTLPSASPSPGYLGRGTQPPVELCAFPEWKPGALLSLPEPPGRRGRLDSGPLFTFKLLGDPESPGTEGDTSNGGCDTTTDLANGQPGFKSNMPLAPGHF
T2 sequence (P23944 whole entry): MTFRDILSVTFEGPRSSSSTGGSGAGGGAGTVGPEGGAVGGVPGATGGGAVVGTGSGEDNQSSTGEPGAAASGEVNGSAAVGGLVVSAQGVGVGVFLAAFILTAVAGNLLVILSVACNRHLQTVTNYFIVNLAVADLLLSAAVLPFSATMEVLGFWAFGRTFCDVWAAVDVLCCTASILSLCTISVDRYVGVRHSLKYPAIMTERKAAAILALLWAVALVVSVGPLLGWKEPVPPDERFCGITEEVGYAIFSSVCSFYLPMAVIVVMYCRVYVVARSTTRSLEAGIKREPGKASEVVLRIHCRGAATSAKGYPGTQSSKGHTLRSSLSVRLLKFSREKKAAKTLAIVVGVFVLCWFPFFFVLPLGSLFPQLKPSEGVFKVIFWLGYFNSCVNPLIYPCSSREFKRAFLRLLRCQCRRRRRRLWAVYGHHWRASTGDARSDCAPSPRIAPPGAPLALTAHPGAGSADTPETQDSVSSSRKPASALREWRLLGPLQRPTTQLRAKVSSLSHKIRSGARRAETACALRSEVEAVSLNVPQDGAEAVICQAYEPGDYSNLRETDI
T2 sequence (P43140 whole entry): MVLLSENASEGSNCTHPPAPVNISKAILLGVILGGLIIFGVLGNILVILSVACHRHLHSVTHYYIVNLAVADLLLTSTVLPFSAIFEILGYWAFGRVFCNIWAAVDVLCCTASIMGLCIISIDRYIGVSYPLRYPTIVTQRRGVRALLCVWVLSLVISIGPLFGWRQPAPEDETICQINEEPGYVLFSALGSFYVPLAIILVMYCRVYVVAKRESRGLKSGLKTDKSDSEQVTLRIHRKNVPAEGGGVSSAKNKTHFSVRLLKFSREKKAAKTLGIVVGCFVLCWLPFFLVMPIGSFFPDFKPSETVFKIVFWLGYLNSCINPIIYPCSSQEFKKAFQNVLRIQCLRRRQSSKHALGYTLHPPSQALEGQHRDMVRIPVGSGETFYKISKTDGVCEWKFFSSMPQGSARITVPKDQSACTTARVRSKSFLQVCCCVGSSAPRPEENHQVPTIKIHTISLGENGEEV
Method in brief: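 Male Sprague-Dawley rat (150-200 g) cerebral cortex membranes, washed in 50 mM Tris-HCl/0.5 mM EDTA pH 7.4. 250 µg membrane protein incubated with 0.5 nM [3H]prazosin for 30 min at 25 °C in a 0.5 mL volume. Nonspecific binding defined by 10 µM phentolamine. IC50 estimated graphically; Ki calculated by Cheng-Prusoff.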

[3] = biological target: T3, Adrenergic receptor alpha-2 (Rattus norvegicus) (UniProt P22086+P19328+P22909)
[4] = biological target: T3, Adrenergic receptor alpha-2 (Rattus norvegicus); remark: listed apart in the source
Cavia porcellus = organism: Cavia porcellus; assay: In vitro reversal of inhibitory effect of UK - 14304 on the contractile response of guinea pig ileum to field stimulation.; type: functional, organism-based; settings: read-out: pA2 (converted)
Method in brief: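 Ileum from female Dunkin-Hartley guinea pigs (250-300 g) held in Tyrode solution at 37 °C, gassed with O2, under 1 g tension. Field stimulation at 0.1 Hz (1-ms pulses, supramaximal voltage), with isometric contractions recorded. Cumulative UK-14304 curves were run, the second taken as control. Antagonist was then applied for 40 min before repeat agonist curves.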

Compound	Log Ki [1]	Log Ki [2]	ID50 [3] [mg/kg]	ID50 [4] [mg/kg]	Kb (Cavia porcellus) [nM]
O=S(=O)(CCO)N1CCC[C@@H]2CN3CCc4ccccc4[C@@H]3C[C@@H]21	-8.16	-4.89	0.046	1.34	
CC(C)CS(=O)(=O)N1CCC[C@@H]2CN3CCc4ccccc4[C@@H]3C[C@@H]21	-8.77	-5.37	0.034	0.85	0.316
COCCS(=O)(=O)N1CCC[C@@H]2CN3CCc4cc(OC)ccc4[C@@H]3C[C@@H]21	-9.22	-5.03	0.09	0.3	
COc1ccc2c(c1)CCN1C[C@H]3CCCN(S(C)(=O)=O)[C@@H]3C[C@@H]21			0.0065	0.095	0.2
COCCS(=O)(=O)N1CCC[C@@H]2CN3CCc4ccccc4[C@@H]3C[C@@H]21	-8.63	-5.13	0.062	0.24	
CC(C)CS(=O)(=O)N1CCC[C@@H]2CN3CCc4cc5c(cc4[C@@H]3C[C@@H]21)OCO5	-8.17	-5.04	0.062	0.44	
COc1ccc2c(c1)CCN1C[C@H]3CCCN(S(C)(=O)=O)[C@H]3C[C@@H]21 [DELEQUAMINE]	-9.18	-4.99	0.013	0.21	0.2
COc1ccc2c(c1)CCN1C[C@H]3CCCN(S(=O)(=O)N(C)C)[C@@H]3C[C@@H]21	-8.97	-5.57	0.027	0.17	0.501
CS(=O)(=O)N1CCC[C@@H]2CN3CCc4cc5c(cc4[C@@H]3C[C@@H]21)OCCO5	-8.8	-5.02	0.13	1.4	
CS(=O)(=O)N1CCC[C@@H]2CN3CCc4ccccc4[C@@H]3C[C@@H]21	-8.77	-5.26	0.0125	1.2	
COc1ccc2c(c1)CCN1C[C@@H]3CCCN(S(C)(=O)=O)[C@@H]3C[C@H]21	-6.32	< -5	> 10	> 10	316
COc1ccc(S(=O)(=O)N2CCC[C@@H]3CN4CCc5ccccc5[C@@H]4C[C@@H]32)cc1	-9.34	-5.31	0.18	> 3	1.58
CS(=O)(=O)N1CCC[C@@H]2CN3CCc4cc5c(cc4[C@@H]3C[C@@H]21)OCO5	-9.18	-5.14	0.06	0.76	1
COc1cc2c(cc1OC)[C@@H]1C[C@H]3[C@H](CCCN3S(C)(=O)=O)CN1CC2	-8.01	-4.46	0.38	1.6	
CCCS(=O)(=O)N1CCC[C@@H]2CN3CCc4ccccc4[C@@H]3C[C@@H]21	-8.73	-5.29	0.019	1.4	0.398
c1ccc2c(c1)OCC(C1=NCCN1)O2 (centres undefined) [IDAZOXAN]			0.017	1.2	3.98
COC(=O)[C@@H]1[C@H]2C[C@H]3c4[nH]c5ccccc5c4CCN3C[C@@H]2CC[C@@H]1O			0.185	2.8	
COc1ccc2c(c1Br)CCN1C[C@H]3CCCN(S(C)(=O)=O)[C@@H]3C[C@@H]21	-8.3	-5.35			
COc1ccc2c(c1OC)CCN1C[C@H]3CCCN(S(C)(=O)=O)[C@H]3C[C@@H]21	-7.94	-4.42			
COc1ccc2c(c1)CCN1C[C@H]3CCCN(S(=O)(=O)CC(C)C)[C@H]3C[C@@H]21	-8.77	-5.41	0.022	0.41	
CS(=O)(=O)N1CCC[C@H]2CN3CCc4c([nH]c5ccccc45)[C@@H]3C[C@H]21	-6.26	-5.15			
COc1ccc2c(c1)CCN1C[C@H]3CCCN(S(=O)(=O)N(C)C)[C@H]3C[C@@H]21	-8.66	-5.25			
O=S(=O)(c1ccccc1)N1CCC[C@@H]2CN3CCc4ccccc4[C@@H]3C[C@@H]21	-8.81	-5.31	0.053	> 10	
CS(=O)(=O)N1CCC[C@@H]2CN3CCc4ccc(F)cc4[C@@H]3C[C@@H]21	-8.04	-5.21			
